From PMC5593162 (Clinical and Translational Science, 2017)
Where two headings read alike, the source gives them in different places.

Tests used:
[1] = assay type: in vivo, healthy adult subjects (human)
Outline: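 Open-label, fixed-sequence, three periods, ≥10-day washouts, overnight-fasted. Single oral inhibitor FDC (50 mg/100 mg) given alone, after H2-antagonist 20 mg orally ~10 h and 2 h before, or ~2 h after PPI 40 mg on day 5 of 5 daily doses. Plasma sampled predose to 96 h; LC-MS/MS. Noncompartmental; t½ = ln2/λz; GMRs via mixed-effects model on log values.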

[2] = ref previous studies; cited from earlier work
[3] = cited from earlier work

Compound	tmax, median ([1]; EBR in plasma, EBR/GZR FDC + FAM 20 mg given 10 h and 2 h before)	C24 GMR ([1]; EBR, EBR/GZR FDC + FAM / EBR/GZR FDC)	C24 GMR ([1]; EBR, EBR/GZR FDC + PAN / EBR/GZR FDC)	Tmax ([1]; human, plasma, po, 100 mg)	half-life ([1]; human, plasma, po, 100 mg)	apparent terminal half-life (t½) [2]	time to maximum drug concentration (tmax) [2]	C24 GMR ([1]; GZR, EBR/GZR FDC + FAM / EBR/GZR FDC)	C24 GMR ([1]; GZR, EBR/GZR FDC + PAN / EBR/GZR FDC)	solubility versus stomach pH [3]
COC(=O)N[C@H](C(=O)N1CCC[C@H]1c1nc(-c2ccc3c(c2)O[C@@H](c2ccccc2)n2c-3cc3cc(-c4c[nH]c([C@@H]5CCCN5C(=O)[C@@H](NC(=O)OC)C(C)C)n4)ccc32)c[nH]1)C(C)C [EBR, elbasvir]	3.50 h	1.03	1.03	3.5 h	19.3 h	~20 h	2 to 4 h	–	–	–
C=C[C@@H]1C[C@]1(NC(=O)[C@@H]1C[C@@H]2CN1C(=O)[C@H](C(C)(C)C)NC(=O)O[C@@H]1C[C@H]1CCCCCc1nc3ccc(OC)cc3nc1O2)C(=O)NS(=O)(=O)C1CC1 [GZR, grazoprevir]	–	–	–	–	33.8 h	~20 h	2 to 4 h	1.12	1.17	–
COC(=O)N[C@H](C(=O)N1CC2(CC2)C[C@H]1c1ncc(-c2ccc3c(c2)C(F)(F)c2cc(-c4ccc5nc([C@@H]6[C@H]7CC[C@H](C7)N6C(=O)[C@@H](NC(=O)OC)C(C)C)[nH]c5c4)ccc2-3)[nH]1)C(C)C [ledipasvir]	–	–	–	–	–	–	–	–	–	decrease as stomach pH increases
COC[C@H]1C[C@@H](c2ncc(-c3ccc4c(c3)COc3cc5c(ccc6nc([C@@H]7CC[C@H](C)N7C(=O)[C@@H](NC(=O)OC)C(C)C)[nH]c65)cc3-4)[nH]2)N(C(=O)[C@H](NC(=O)OC)c2ccccc2)C1 [velpatasvir]	–	–	–	–	–	–	–	–	–	decrease as stomach pH increases
